Compounds with a hit are over-represented: about 0.77% of the library has one in this group of screens.
mIAP inh – blocks mouse intestinal alkaline phosphatase; purified mouse IAP, CDP-Star luminescence, 30 min; 330,000 tested, 0.2% active; inhibition, % at 10 µM;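 active means inhibition of at least 40% at 10 µM in the primary screen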;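 further: plate controls were DMSO with enzyme for no effect and no enzyme wells for full effect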
bIAP activator – increases bovine intestinal alkaline phosphatase activity | AID 1016 | purified bovine IAP, CDP-star luminescence, 30 min; active compounds read high; fold of DMSO-control signal, blank-subtracted | activation factor at 20 µM | 200,000 tested, 0.17% active;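 active means activation factor of 2 or more at 20 µM, a signal rise over negative controls twice the positive control's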
hIAP block – blocks human intestinal alkaline phosphatase. P09923. purified IAP, CDP-Star luminescence, 30 min. inhibition, % at 10 µM. 330,000 tested, 0.12% active;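 active means inhibition reaching a set limit with compound at 10 µM in the primary screen, cut at about 35% in these data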;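 further: plate controls were DMSO wells with enzyme for no effect and no-enzyme buffer wells for full effect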
Target sequence (P09923 whole entry, looked up): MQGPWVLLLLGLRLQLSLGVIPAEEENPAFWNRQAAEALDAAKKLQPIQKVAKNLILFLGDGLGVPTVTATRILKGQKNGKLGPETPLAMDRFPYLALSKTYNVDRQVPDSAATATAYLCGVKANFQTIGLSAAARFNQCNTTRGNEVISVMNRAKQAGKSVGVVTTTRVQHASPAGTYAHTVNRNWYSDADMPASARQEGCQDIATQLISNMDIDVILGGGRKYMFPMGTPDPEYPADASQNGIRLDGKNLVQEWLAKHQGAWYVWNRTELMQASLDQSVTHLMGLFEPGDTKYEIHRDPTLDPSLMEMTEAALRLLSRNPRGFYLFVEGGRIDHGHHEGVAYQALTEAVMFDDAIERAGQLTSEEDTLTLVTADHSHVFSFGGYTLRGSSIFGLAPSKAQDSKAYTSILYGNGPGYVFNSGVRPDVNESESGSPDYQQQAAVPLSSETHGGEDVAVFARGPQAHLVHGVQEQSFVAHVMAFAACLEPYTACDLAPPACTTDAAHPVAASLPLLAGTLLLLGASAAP
hIAP act – increases human intestinal alkaline phosphatase activity; P09923; purified human IAP, CDP-Star luminescence, 30 min; active compounds read high; 1 = vehicle-only enzyme, 0 = enzyme-free background; activation factor at 10 µM; 330,000 tested, 0.16% active; AID 2524;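 active means activation factor of the enzyme at least 2-fold when tested at 20 µM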
bIAP inh – blocks bovine intestinal alkaline phosphatase activity; AID 1019; inhibition, % at 20 µM; 190,000 tested, under 10 active; purified bovine IAP, CDP-star luminescence, 30 min;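 active means over 50% inhibition of intestinal alkaline phosphatase at 20 µM in the single-dose screen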
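test system = bovine IAP enzyme | medium = DEA buffer 100 mM, pH 9.8, with MgCl2 1.0 mM, ZnCl2 0.02 mM | detection = luminescence | dosing = single compound dose of 20 µM, 2% DMSO final | incubation = 30 min reaction at room temperature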
mIAP act – increases mouse intestinal alkaline phosphatase activity | muIAP, CDP-Star luminescence, 30 min; active compounds read high; 1 = vehicle-only enzyme signal, 0 = enzyme-free wells | activation factor at 10 µM | 330,000 tested, 0.24% active | AID 2805;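 active means activation factor of at least 2 at 20 µM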
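Assay system: mouse IAP enzyme; Reagent: CDP-Star chemiluminescent phosphatase substrate; Compound: DMSO-dissolved test compounds; Incubation: 30 min, room temperature; Technique: luminescence from enzymatic CDP-Star hydrolysis; Controls: DMSO-only wells and no-enzyme negative control.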
hIAP act confirm – human IAP activation confirmation; shares compounds with hIAP act; purified IAP, CDP-Star luminescence, 30 min; active compounds read low; activation (%Activity, negative = activation), % at 8.3 µM; 880 tested, 10% active; AID 434926;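 active means at least twofold enzyme activation in any of six single-dose repeats, which the averaged readout prints as negative percent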
* marks the source's active call; other numbers are inactive results; nt = no result shown.

SMILES | mIAP inh | bIAP activator | hIAP block | hIAP act | bIAP inh | mIAP act | hIAP act confirm
Cn1nnnc1N=N/C(=N/Nc1ccccc1)c1ccccc1 | 23.9 | nt | 45.7* | 0.543 | nt | 0.761 | 54.9
CN1C(=O)/C(=C/c2cc(N=Nc3ccccc3)ccc2O)SC1=S | 40.2* | 0.7 | 46.4* | 0.536 | 28.5 | 0.598 | -53.6
CCOC1=C/C(=C/c2c(N)n3nc(CC(=O)N4CCCCC4)sc3nc2=O)C=CC1=O | 9.9 | nt | 22.1 | 0.779 | nt | 0.901 | nt
CC(NS(=O)(=O)c1ccc(Br)cc1)C(=O)Nc1nc2ccccc2[nH]1 (centres undefined) | 12.1 | nt | -112.4 | 2.12* | nt | 0.879 | 66.7
Cc1nn(C(=O)CCC(=O)NCc2cccc(F)c2)c2ccccc12 | 2.4 | nt | 38.6* | 0.614 | nt | 0.976 | 4.5
O=C1S/C(=C\c2cccs2)C(=O)N1c1ccc(O)cc1 | 5.9 | nt | -17.0 | 1.17 | nt | 0.941 | nt
N#C/C(=C\c1ccc(O)c(O)c1)C(=O)Nc1ccccc1 | 25.4 | nt | 51.7* | 0.483 | nt | 0.746 | 2.7
Cc1ccccc1-c1cn(-c2ccccc2)c(=S)[nH]1 | 4.1 | nt | 9.7 | 0.903 | nt | 0.959 | nt
CCOP(=O)(c1ccc(N(C)C)cc1)C(O)c1ccc(C)cc1 (centres undefined) | -0.3 | nt | 10.8 | 0.892 | nt | 1 | nt
Cc1cc(C)cc(NC(=S)N2CCCC2)c1 | -0.2 | nt | 35.6* | 0.644 | nt | 1 | -26.7
O=C(CCN1C(=O)/C(=C/c2ccccc2Cl)SC1=S)NNC(=O)c1ccccc1O | 26.9 | nt | -108.4 | 2.08* | nt | 0.731 | 62.3
Cc1ccc(O)c(N/C=C/C(=O)c2ccc(F)cc2)c1 | 5.7 | nt | -184.7 | 2.85* | nt | 0.943 | -119.6*
CSCCC(NS(=O)(=O)c1ccc(C)cc1)C(=O)NNC(=O)c1csc(N2CCOCC2)n1 (centres undefined) | 31.7 | nt | -102.7 | 2.03* | nt | 0.683 | 48.3
CCOC(=O)C1CCN(C(=O)N2CCOCC2)CC1 | -9.1 | 0.9 | -100.3 | 2* | 7.3 | 1.09 | -7.6
Cc1cc(OCC(=O)Nc2ncn[nH]2)ccc1Cl | -4.0 | nt | -100.7 | 2.01* | nt | 1.04 | -87.0*
Nc1nc(CN2CCN(Cc3ccc4c(c3)OCO4)CC2)nc(Nc2ccccc2)n1 | -1.3 | 1.1 | -101.9 | 2.02* | -5.1 | 1.01 | -1.5
COc1ccc(C(=O)O)c(O)c1 | 3.3 | nt | 0.1 | 0.999 | nt | 0.967 | nt
NC(=S)NNC(=O)COc1ccccc1O | 33.0 | nt | -114.6 | 2.15* | nt | 0.67 | -3.2
COc1cc(/C=C2\SC(=S)N(N3CCOCC3)C2=O)ccc1O | 34.5 | nt | 44.4* | 0.556 | nt | 0.655 | -24.0
CN(C)c1cccc(C(=O)NNC(=O)CSc2ccccc2)c1 | 1.0 | nt | -28.0 | 1.28 | nt | 0.99 | nt
Cc1cc(=O)n(CC(=O)NC2CC2)c2c1c(C)nn2-c1ccccc1 | 1.5 | nt | -10.8 | 1.11 | nt | 0.985 | nt
COc1cc(/C=C2\SC(=S)N(NC(=O)c3ccncc3)C2=O)ccc1O | 36.7 | nt | 35.2* | 0.648 | nt | 0.633 | -2.7
CN1/C(=C/c2cccc[n+]2CCO)Sc2ccccc21 | -0.1 | nt | 36.8* | 0.632 | nt | 1 | 11.3
Cc1ccc(C(=O)N/C(=C\c2ccco2)C(=O)NCCCn2ccnc2)cc1C | -5.5 | 1.2 | 86.4* | 0.136 | -24.1 | 1.05 | -63.2
Cc1ccc(C(=O)N2CCCC(N3CCN(c4ccccc4C)CC3)C2)c(=O)[nH]1 (centres undefined) | -4.2 | nt | -41.8 | 1.42 | nt | 1.04 | nt
O=c1c(OC2OC(CO)C(O)C(O)C2O)c(-c2ccc(O)c(O)c2)oc2cc(O)cc(O)c12 (centres undefined) | 14.2 | 0.8 | 55.8* | 0.442 | 18.2 | 0.858 | -42.7
O=C(COc1ccc(Cl)cc1)Nc1ncc([N+](=O)[O-])s1 | nt | 1.1 | nt | nt | -10.9 | nt | nt
O=S(=O)(NCc1ccc(F)cc1)c1ccc(-n2cnnn2)cc1 | -0.4 | nt | 2.8 | 0.972 | nt | 1 | nt
COC(=O)c1c(C)oc(C)c1S(=O)(=O)N(Cc1ccccc1)C(C)C | 4.6 | nt | -10.3 | 1.1 | nt | 0.954 | nt

Source: PubChem
